Key:
HeLa cells = test: Caspase activity assay with fluorogenic substrate Ac-DEVD-AMC in cell lysates; assay type: cell-based, human; conditions: HeLa cells treated with STS
In short: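 HeLa cells were seeded at 0.3×10^6 per well in supplemented DMEM at 37 °C, 5% CO₂. […] Cells were lysed in hypotonic PIPES/NP-40 buffer pH 7.4 on ice. Lysate (20 μg protein) was incubated with 50 μM Ac-DEVD-AMC in 100 μL caspase buffer for 1 h at 37 °C. AMC fluorescence (ex 360/em 460) was converted to pmol by free-AMC standard curve; mean of three.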

caspase-7 = target: T1, caspase-7 (Homo sapiens, UniProt P55210); test: Biochemical inhibition assay, kinact/Ki with AMAC substrate; conditions: AMAC-substrates, N = 4
T1 sequence (P55210 24-198 limits assumed): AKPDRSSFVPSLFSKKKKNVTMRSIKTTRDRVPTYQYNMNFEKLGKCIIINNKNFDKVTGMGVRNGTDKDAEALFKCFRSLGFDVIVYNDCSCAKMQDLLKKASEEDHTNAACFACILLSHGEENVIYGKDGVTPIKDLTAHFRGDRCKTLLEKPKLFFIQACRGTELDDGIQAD
T1 sequence (P55210 207-303 limits assumed): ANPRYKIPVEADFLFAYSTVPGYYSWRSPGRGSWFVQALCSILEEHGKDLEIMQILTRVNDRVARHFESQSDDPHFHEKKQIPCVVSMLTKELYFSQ
In short: (§1)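 Continuous fluorogenic inactivation assay with Ac-DEVD-AMAC at 100 μM final. Final enzyme concentrations were 1 nM caspase-3 and 5 nM caspase-7. Enzyme was added to substrate plus inhibitor, and fluorescence (ex 320/em 460) was read immediately. Progress curves were fit to F = -[v₀(1-exp(-kobst))/kobs-Fmax] to give kinact and Ki.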

caspase-9 = target: T2, caspase-9 (Homo sapiens, UniProt P55211); test: Biochemical inhibition assay, kinact/Ki with AMAC substrate; conditions: AMAC-substrates, N = 4
T2 sequence (P55211 1-315 limits assumed): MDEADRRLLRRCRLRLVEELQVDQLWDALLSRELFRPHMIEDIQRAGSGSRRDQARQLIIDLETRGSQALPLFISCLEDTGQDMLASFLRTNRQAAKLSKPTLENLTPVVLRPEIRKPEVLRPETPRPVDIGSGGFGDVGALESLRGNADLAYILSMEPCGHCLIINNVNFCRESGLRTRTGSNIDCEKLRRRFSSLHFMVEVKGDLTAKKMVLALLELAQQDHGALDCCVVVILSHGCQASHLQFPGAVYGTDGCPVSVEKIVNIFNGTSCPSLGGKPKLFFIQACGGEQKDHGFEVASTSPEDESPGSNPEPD
T2 sequence (P55211 331-416 limits assumed): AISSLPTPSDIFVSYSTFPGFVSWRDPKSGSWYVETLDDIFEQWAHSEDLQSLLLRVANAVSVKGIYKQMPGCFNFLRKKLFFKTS
In short: (§2)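 Caspase-8 (25 nM), caspase-9 (100 nM) and caspase-10 (20 nM) used Ac-IETD-AMAC; caspase-9 and caspase-10 buffers also had 0.7 M sodium citrate. Caspase-6 (25 nM) used Ac-VEID-AMAC. Fluorescence (ex 320/em 460) was read immediately, and progress curves were fit for kinact and Ki.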

caspase-3 [1] = target: T3, caspase-3 (Homo sapiens, UniProt P42574); conditions: cited from earlier work
T3 sequence (P42574 29-175 limits assumed): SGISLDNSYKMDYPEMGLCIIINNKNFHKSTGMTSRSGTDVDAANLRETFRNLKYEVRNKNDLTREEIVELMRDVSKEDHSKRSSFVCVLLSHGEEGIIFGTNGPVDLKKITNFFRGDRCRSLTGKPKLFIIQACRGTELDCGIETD
T3 sequence (P42574 176-277 limits assumed): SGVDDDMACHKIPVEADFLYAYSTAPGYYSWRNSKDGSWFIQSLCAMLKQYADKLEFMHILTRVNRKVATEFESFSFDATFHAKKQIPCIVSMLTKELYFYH

caspase-3 [2] = target: T3, caspase-3; test: Biochemical inhibition assay, kinact/Ki with Ac-DEVD-AMC substrate
In short: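 Ac-DEVD-AMC was 50 µM final and inhibitor 20 to 80 nM final. Reference inhibitor Ac-ATS010-KE was run alongside. kinact/Ki was derived as for the AMAC assay.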

caspase-8 = caspase-8 (Homo sapiens, UniProt Q14790); test: Biochemical inhibition assay, kinact/Ki with AMAC substrate; conditions: AMAC-substrates, N = 4
In short: as §2

Jurkat cells = conditions: ref Solania et al. [2019]; cited from earlier work
caspase-3 [3] = target: T3, caspase-3; test: Biochemical inhibition assay, kinact/Ki with AMAC substrate; conditions: AMAC-substrates, N = 4
In short: as §1

caspase-10 = target: T4, caspase-10 (Homo sapiens, UniProt Q92851); test: Biochemical inhibition assay, kinact/Ki with AMAC substrate; conditions: AMAC-substrates, N = 4
T4 sequence (Q92851 220-415 limits assumed): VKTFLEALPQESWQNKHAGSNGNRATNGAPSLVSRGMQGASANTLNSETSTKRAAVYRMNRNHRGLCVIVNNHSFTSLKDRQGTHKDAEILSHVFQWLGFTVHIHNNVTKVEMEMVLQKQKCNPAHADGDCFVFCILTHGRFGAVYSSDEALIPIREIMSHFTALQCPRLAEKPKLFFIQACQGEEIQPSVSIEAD
T4 sequence (Q92851 416-521 limits assumed): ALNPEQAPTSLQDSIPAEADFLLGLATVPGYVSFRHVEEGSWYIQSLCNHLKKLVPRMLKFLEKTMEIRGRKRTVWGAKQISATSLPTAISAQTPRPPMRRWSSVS
In short: as §2

caspase-6 = target: T5, caspase-6 (Homo sapiens, UniProt P55212); test: as above; conditions: AMAC-substrates, N = 4
T5 sequence (P55212 24-179 limits assumed): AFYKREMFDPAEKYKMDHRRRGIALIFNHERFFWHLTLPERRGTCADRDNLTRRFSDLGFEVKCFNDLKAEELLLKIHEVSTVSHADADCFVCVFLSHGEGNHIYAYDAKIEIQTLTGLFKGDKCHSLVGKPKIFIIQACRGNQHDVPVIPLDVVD
T5 sequence (P55212 194-293 limits assumed): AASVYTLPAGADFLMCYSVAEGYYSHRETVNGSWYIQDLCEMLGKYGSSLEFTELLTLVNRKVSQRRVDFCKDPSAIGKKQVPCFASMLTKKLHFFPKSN
In short: as §2

HT29 tumours = test: Caspase activity in tumour homogenates with fluorogenic substrate; assay type: in vivo, CD1^−/− nude mice; conditions: 24 h after treatment
In short: (§3)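 Female CD1 nude mice bore subcutaneous hind-leg xenografts: COLO205 at 2×10⁶ cells, HT29 at 10×10⁶. At about 200 mm³, mice received conatumumab or IgG1 isotype, 1.5 mg/kg i.p. Tumours were taken 24 h later and homogenised. Homogenate (20 μg protein) was incubated with 50 μM Ac-DEVD-AMC in caspase buffer, 1 h, 37 °C. AMC (ex 360/em 460) was quantified in pmol against a free-AMC standard; N = 3.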

COLO205 tumours = test: as above; assay type: in vivo, CD1^−/− nude mice; conditions: 24 h after treatment
In short: as §3

Chain of caspase-8 (Q14790 217-374 limits assumed): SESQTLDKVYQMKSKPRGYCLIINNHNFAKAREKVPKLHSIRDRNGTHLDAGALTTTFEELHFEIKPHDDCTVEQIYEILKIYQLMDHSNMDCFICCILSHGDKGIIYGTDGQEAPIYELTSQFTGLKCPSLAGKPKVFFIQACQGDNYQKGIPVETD
Chain of caspase-8 (Q14790 385-479 limits assumed): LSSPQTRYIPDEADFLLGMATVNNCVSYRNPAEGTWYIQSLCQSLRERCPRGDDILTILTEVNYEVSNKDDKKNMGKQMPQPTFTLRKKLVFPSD

Molecule: CN[C@@H]1C[C@H]2O[C@@](C)([C@@H]1OC)n1c3ccccc3c3c4c(c5c6ccccc6n2c5c31)C(=O)NC4 [STS, staurosporine]
- AMC liberation (caspase activity) (HeLa cells): 1598 ± 444 pmol AMC

Molecule: Ac-3Pal-Asp-Phe(F5)-Phe-Asp-KE [Ac-ATS010-KE, reference compound]
- kinact/Ki C7 (caspase-7): 190000 M⁻¹ s⁻¹
- kinact/Ki C9 (caspase-9): 14000 M⁻¹ s⁻¹
- increase of kinact/Ki for caspase-3 over the DW3 sequence (caspase-3 [1]; ref Solania et al. [2019]): 154 fold
- kinact/Ki caspase-3 (caspase-3 [2]): 46.48 ± 9.96 × 10^4.s^−1.M^−1
- kinact/Ki C8 (caspase-8): 25000 M⁻¹ s⁻¹
- protection from MegaFasL-induced apoptosis (Jurkat cells): able to protect Jurkat cells from MegaFasL-induced apoptosis
- kinact/Ki C3 (caspase-3 [3]): 1.7e+06 M⁻¹ s⁻¹
- kinact/Ki C10 (caspase-10): 1000 M⁻¹ s⁻¹
- kinact/Ki C6 (caspase-6): 300 M⁻¹ s⁻¹

Molecule: Ac-3Pal-Asp-βhLeu-Phe-Asp-KE [Ac-DW3-KE]
- efficiency in inactivation of caspase-3, less than Ac-DEVD-KE (caspase-3 [1]; ref Solania et al. [2019]): 500 times
- selectivity for caspase-3 against caspase-7 (caspase-3 [1]; ref Vickers et al. [2013]): 120 fold
- selectivity for caspase-3 against caspase-8 (caspase-3 [1]; ref Vickers et al. [2013]): 58 fold

Molecule: conatumumab: apoptosis-inducing therapy (Amgen) given to tumour-bearing mice, compared with IgG1 isotype control
- caspase activity, liberated AMC (HT29 tumours): 679 ± 63 pmol liberated AMC
- caspase activity, liberated AMC (COLO205 tumours): 15,119 ± 761 pmol liberated AMC

From publication PMC11310375 (EJNMMI Radiopharmacy and Chemistry, 2024)
